Source: PubChem
RORA act = activators of orphan receptor RORA, primary screen, cell-based, luminescence | AID 560, 2006 | hit rate 1.5% among 65,000 | activation, % at 10 µM | Nuclear receptor ROR-alpha (Homo sapiens), P35398 | CHO-K1 Gal4-RORA LBD luciferase reporter; percent increase over mock-subtracted basal signal;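 active means activation above the mean of all tested compounds plus 3 SD, cut at about 49% in these data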;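 further: 0% = DMSO-treated RORA cells and 100% = added signal equal to DMSO minus mock-transfected cells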
ERa SRC1 pot = enhancers of ERα–SRC-1 coactivator binding, primary screen, biochemical, TR-FRET, ERα LBD, low estradiol. Estrogen receptor (Homo sapiens), P03372. TR-FRET ERalpha-LBD/SRC-Cy5 coactivator binding, 2 h; 100 = basal binding, no effect. coactivator binding (% of control), % at 25.6 µM. hit rate 1.3% among 86,000. AID 639, 2007; in the data active means activity above about 200%;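 further: binding measured in presence of low estradiol as agonist stimulus; 0% = peptide alone without receptor and 100% = receptor with peptide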
ERa SRC1 inh = ERα–SRC-1 coactivator interaction inhibitors, primary screen, biochemical, TR-FRET, ERα LBD, estradiol-bound; TR-FRET ER-alpha LBD / SRC-1 peptide; inhibition, % at 25.6 µM; hit rate 1.7% among 86,000; Estrogen receptor (Homo sapiens), P03372; in the data active means inhibition above about 50%;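 further: 0% = receptor plus peptide control and 100% = peptide only without receptor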
SF1 activator = activators of human SF-1, primary screen, cell-based, CHO-K1, Gal4-SF-1 LBD, luciferase luminescence | Steroidogenic factor 1 (Homo sapiens), Q13285 | CHO-K1 Gal4-SF-1 LBD luciferase reporter; % increase over DMSO SF-1-specific signal | activation, % at 10 µM | hit rate 1.9% among 65,000 | AID 522, 2006;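 active means activation above the mean activation of all tested compounds plus 3 SD, cut at about 50% in these data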
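Test system: transient Gal4-SF-1 LBD reporter, CHO-K1; Amount: 4,000 CHO-K1 cells per well; Doses: 10 µM only; Timing: compound exposure 20 h at 37 °C; Signal: luciferase light emission; Read-out basis: percent activation relative to DMSO median and mock-transfected background; Control set: DMSO negative control and −SF1 background wells; Replicates: one test per compound.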
ERb coact inh = inhibitors of ERβ-SRC1 coactivator interaction, primary screen, biochemical, TR-FRET, ERβ LBD, SRC-1 peptide; TR-FRET ER-beta LBD / SRC1-Cy5 peptide binding; receptor agonist-loaded with 1 µM estradiol; inhibition, % at 25.6 µM; hit rate 1.3% among 86,000; AID 633, 2007;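 active means compounds whose percent inhibition of the receptor-coactivator binding signal exceeds about 50% in the single-dose screen, limit read from the data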;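 further: 0% = receptor plus peptide wells without compound and 100% = peptide-only wells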
BAP1 inh = inhibitors of BAP1 deubiquitinase, primary screen, biochemical, Ub-AMC fluorescence, kinetic; recombinant BAP1, Ub-AMC hydrolysis fluorescence kinetic; hits give low values; calls only at 20 µM; hit rate 0.48% among 72,000; AID 436, 2006;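 active means activity remaining at or below 50% of control, provided the compound also passes the data quality filters; inactive means the rest, including low values that fail the filters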;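 further: 100% = DMSO wells rate and 0% = substrate alone blank rate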
Target sequence (Q92560 whole entry, looked up): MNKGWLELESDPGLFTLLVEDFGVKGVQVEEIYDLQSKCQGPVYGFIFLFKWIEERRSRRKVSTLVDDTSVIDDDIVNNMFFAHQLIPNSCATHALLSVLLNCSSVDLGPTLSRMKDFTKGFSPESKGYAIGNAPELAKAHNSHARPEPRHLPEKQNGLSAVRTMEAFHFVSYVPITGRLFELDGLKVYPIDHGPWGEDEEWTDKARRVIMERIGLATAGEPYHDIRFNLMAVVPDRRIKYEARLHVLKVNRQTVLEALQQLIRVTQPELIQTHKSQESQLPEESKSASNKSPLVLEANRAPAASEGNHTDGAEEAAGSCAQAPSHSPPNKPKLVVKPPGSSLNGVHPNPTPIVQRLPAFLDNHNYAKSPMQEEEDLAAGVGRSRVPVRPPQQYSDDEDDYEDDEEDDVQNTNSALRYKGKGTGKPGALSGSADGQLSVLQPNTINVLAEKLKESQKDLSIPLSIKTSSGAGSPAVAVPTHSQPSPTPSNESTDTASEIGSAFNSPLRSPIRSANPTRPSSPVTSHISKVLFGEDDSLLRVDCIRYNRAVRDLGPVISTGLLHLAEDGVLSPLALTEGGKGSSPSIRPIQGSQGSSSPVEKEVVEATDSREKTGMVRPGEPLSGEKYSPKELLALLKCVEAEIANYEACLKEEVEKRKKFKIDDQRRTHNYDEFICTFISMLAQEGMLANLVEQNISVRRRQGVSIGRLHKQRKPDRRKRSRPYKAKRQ
An asterisk follows results filed as active; i = inactive; . = no result shown; [ ] = dose if it differs, or a comment. Hits are enriched below; roughly 5.1% of the tested compounds scored in any of these assays.

SMILES | RORA act | ERa SRC1 pot | ERa SRC1 inh | SF1 activator | ERb coact inh | BAP1 inh
COc1ccc(OC)c(NC(=O)Cc2nn(C)c(=O)c3ccccc23)c1 | -12.2 | 110.6 | -47.9 | -11.6 | -23.2 | i
COc1cc2[nH]c(=S)n(N(C(C)=O)C(C)=O)c(=O)c2cc1OC | . | 201.4*[fluorescence artefact?] | -67.4 | . | -77.7 | .
O=S(=O)(Nc1cccnc1)c1ccc2c(c1)OCCO2 | -14.4 | 104.7 | 2.7 | -2.9 | -2.7 | i
COc1ccccc1N1CCN(S(=O)(=O)c2ccc3c4c(cccc24)C(=O)N3)CC1 | -10.2 | 85.9 | 3.7 | 3.1 | 12.1 | i
COC(=O)c1cccc(NC(=O)CSc2nc3cccnc3n2C)c1 | 81.5* | 113.4 | -3.8 | 35.5 | 0.1 | i
CCN(CC)C(=O)CSc1ncnc2c(-c3cccs3)nsc12 | 12.4 | 177.0 | 50.7*[fluorescence artefact?] | 68.4* | 50.9*[fluorescence artefact?] | i
COc1ccc(Cn2c(C)c(C)c(C#N)c2NC(=O)Nc2cccc(C)c2)cc1 | . | 76.3 | 69.8*[fluorescence artefact?] | . | 50.3* | .
c1ccc(-c2nc3nc4ccccc4nc3n2Cc2ccco2)cc1 | 62.0* | 97.1 | -3.4 | 47.5 | 5.5 | i
COCCNc1ncnc2c1cnn2-c1ccc(Cl)cc1 | 53.7* | 99.6 | 10.2 | 68.0* | -7.0 | i
CC1=C(C(=O)OC(C)C)C(c2ccc(O)cc2)C2=C(CCCC2=O)N1 (configuration not stated) | . | . | . | . | . | i
Cc1ccc2[nH]c(=O)c(-c3noc(-c4ccncc4)n3)cc2c1 | 5.0 | 103.6 | 4.5 | 13.5 | 8.3 | i
Cc1csc2ncc(C(=O)NCc3ccco3)c(=O)n12 | -6.4 | 64.2 | 17.7 | 0.2 | 37.7 | .
CCn1c(SC(C)C(=O)O)nc2sc3c(c2c1=O)CCC3 (configuration not stated) | -4.9 | 2.7 | 93.2*[fluorescence artefact?] | 0.6 | 92.5*[fluorescence artefact?] | .
CCCCCOc1ccccc1C(=O)NCC(=O)O | 0.4 | 119.5 | -3.2 | -2.5 | 79.2*[fluorescence artefact?] | i
O=C(c1cc(-c2ccc3c(c2)OCO3)on1)N1CCN(c2ccccc2)CC1 | 69.7* | 96.3 | -2.6 | 36.0 | -9.9 | i
Brc1ccc(Nc2nc3ccccc3n3nnnc23)cc1 | . | 112.8 | 0.3 | . | -19.7 | .
CN(C)S(=O)(=O)c1cccc(C(=O)Nc2ccc(Cl)cn2)c1 | 18.1 | 99.3 | -0.7 | 65.0* | 0.5 | i
c1ccc(Nc2nc(-c3cccnc3)cs2)nc1 | 52.0* | 103.9 | -54.1 | 45.6 | -14.7 | i
Oc1c(-c2ccc(F)cc2)c2nc3ccccc3nc2c2ccccc12 | . | . | . | . | . | i
COc1cc(NC(=O)c2cccs2)c(C(=O)OCC(=O)NC(=O)NCc2ccccc2)cc1OC | . | 344.4* | 39.3 | . | 0.9 | .
c1csc(-c2nc3ccccc3[nH]2)c1 | 43.3 | 104.3 | -10.5 | 94.5* | -0.5 | i
Cc1ccc(NS(=O)(=O)c2cc(C(=O)O)ccc2Br)cc1 | . | . | . | . | . | i
O=c1[nH]c2cc3c(cc2cc1C(c1nnnn1C1CCCC1)N1CCSCC1)OCCO3 (configuration not stated) | 12.3 | 214.9*[fluorescence artefact?] | 20.5 | 3.2 | 9.6 | .
Cc1ccccc1-n1nc2c(c1NC(=O)c1ccc(Cl)cc1)CSC2 | . | . | . | . | . | i
c1cncc(Nc2nc(-c3cccnc3)cs2)c1 | 28.4 | 110.6 | -0.6 | 23.3 | -5.9 | i
SMILES | RORA act | ERa SRC1 pot | ERa SRC1 inh | SF1 activator | ERb coact inh | BAP1 inh
CCC(=O)Oc1ccc(/C(CC)=C(\CC)c2ccc(OC(=O)CC)cc2)cc1 | 2.9 | 376.4* | -2.8 | 0.3 | -0.5 | .
O=C(CSc1ncnc2sc3c(c12)CCCCC3)NCc1ccco1 | 19.1 | 95.5 | 2.7 | 15.2 | 5.5 | i
COc1ccc(Cn2c(C)c(C)c(C#N)c2NC(=O)Nc2ccccc2)cc1 | . | 96.9 | 8.0 | . | 7.1 | .
CN(C)c1ccc(NC(=O)c2ccc(COc3cccc(Cl)c3)o2)cc1 | 72.6* | 66.2 | -2.6 | 42.2 | 26.5 | i
Cc1c(C(=O)OCC(C)C)[nH]c2c1C(=O)CC(c1ccco1)C2 (configuration not stated) | -13.4 | 95.5 | 38.4 | -17.6 | 35.5 | i
COc1ccc(C2=NN(C(=O)CSc3cn(C)c4ccccc34)C(c3ccc(OC)cc3)C2)cc1 (configuration not stated) | . | 639.2*[fluorescence artefact?] | -4.8 | . | -0.1 | .
CC(=O)c1c(O)c2ccccc2oc1=O | . | . | . | . | . | i
O=C(CSc1ncn(-c2ccccc2)n1)c1cccs1 | 48.7* | 110.3 | 2.4 | 40.6 | -7.9 | i
Cc1ccc2cccc(NC(=O)c3ccc(Br)o3)c2n1 | 12.1 | 99.6 | -0.8 | -18.1 | 10.8 | i
CCc1ccc(NS(=O)(=O)c2ccc3[nH]cc(C(=O)NCC4CCCO4)c(=O)c3c2)cc1 (configuration not stated) | 4.9 | 38.8 | 46.4 | 5.1 | 16.5 | i
CC1=CC(C)(C)Nc2ccc(OC(=O)C(C)(C)C)cc21 | . | . | . | . | . | i
NC(=O)c1ccsc1NC(=O)COC(=O)C1CCCN1C(=O)c1cccs1 (configuration not stated) | -13.1 | 43.6 | 52.8*[fluorescence artefact?] | 26.0 | 68.2*[fluorescence artefact?] | i
CC(Cc1ccc(O)c(O)c1)C(C)Cc1ccc(O)c(O)c1 (configuration not stated) | -36.8 | 40.3 | 65.9* | -28.9 | 82.8*[fluorescence artefact?] | .
CCOc1nc(C)ccc1-c1noc(-c2ccncc2)n1 | 13.8 | 232.7*[fluorescence artefact?] | -6.0 | 36.3 | -1.7 | i
Oc1ccc(Br)cc1C=Nc1nc(-c2cccc3ccccc23)cs1 | . | . | . | . | . | i
COc1cccc(NC(=O)Cc2nnc(SCC(=O)c3ccccc3)n2C)c1 | -3.5 | 102.9 | -1.0 | -24.2 | -3.6 | i
O=C1Nc2cc3c(cc2Sc2ccccc21)OCCO3 | -11.0 | 233.7*[fluorescence artefact?] | 7.5 | -21.9 | 7.7 | i
Cc1sc(NC(=O)c2cccc(Cl)c2)nc1-c1ccccc1 | . | . | . | . | . | i
N#CC1=C(N)OC2=C(CCC/C2=C/c2ccoc2)C1c1ccoc1 (configuration not stated) | 17.4 | 35.9 | 73.8* | -0.9 | 73.4*[fluorescence artefact?] | i
Cc1nn(-c2ccccc2)c2nc(N)c(C#N)c(-c3ccc(F)cc3)c12 | -10.3 | 215.0*[fluorescence artefact?] | 13.3 | -36.6 | 13.2 | .
COC(=O)Cc1ccc(NC(=O)c2ccc(Br)o2)cc1 | 35.4 | 114.1 | -13.4 | 48.3 | -4.8 | i
COc1ccc(-c2cn3ccccc3n2)cc1OC | 48.9* | 118.5 | -4.1 | 30.2 | 8.5 | i
O=C(Nc1nc(-c2ccccc2)c(C(=O)c2ccccc2)s1)c1cccc([N+](=O)[O-])c1 | . | . | . | . | . | i
